One experiment has as its target PKN2 (PRK2) (Homo sapiens, UniProt Q16513). Put plainly: Kinase selectivity for OMS14. In kind it is biochemical.
Another experiment deals with AKT1 (PKB α) (Homo sapiens, UniProt P31749). Put plainly: Kinase selectivity for OMS14. In kind it is biochemical.
For experiment [1], the target named is PIK3CD/PIK3R1 (p110 δ/p85 α) (Homo sapiens, UniProt O00329). Put plainly: Kinase selectivity for OMS14. In kind it is biochemical.
The test system of a further experiment is MCF-7 cancer cell line. Put plainly: MTT assay. In kind it is cell-based. To be noted: Homo sapiens, MCF7, 72 h. An outline of the steps: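 A549 in DMEM and MCF-7 in RPMI, each with 10% heat-inactivated FBS, 1% penicillin/streptomycin and 2 mmol/L glutamine at 37 °C, 5% CO2. Seeded at 2000 (A549) or 10,000 (MCF-7) cells/well and attached 24 h. Then 72 h with test compound at varying concentrations. MTT (5 mg/mL stock) added for 4 h at 37 °C, formazan dissolved in DMSO, absorbance read at 450/540 nm. Triplicates in three separate experiments.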
In general terms: Tetrazolium assays rely on reduction of a dye to a coloured formazan, in cell work by metabolically active cells.

Experiment [2] concerns the target PIK3CA E542 K/PIK3R1 (p110 α E542 K/p85 α) (Homo sapiens, UniProt P42336, E542K). Put plainly: Kinase selectivity for OMS14. In kind it is biochemical.
[3] abbreviates: read-out: % of inhibition (mean).
The mark [4] stands for this setting: read-out: % of inhibition, point 1.
Setting [5] is: read-out: % of inhibition, point 2.

Molecules are shown by their SMILES. Like-named read-outs stand apart in the source and are kept apart here.

Chain of AKT1 (PKB α) (P31749 whole entry): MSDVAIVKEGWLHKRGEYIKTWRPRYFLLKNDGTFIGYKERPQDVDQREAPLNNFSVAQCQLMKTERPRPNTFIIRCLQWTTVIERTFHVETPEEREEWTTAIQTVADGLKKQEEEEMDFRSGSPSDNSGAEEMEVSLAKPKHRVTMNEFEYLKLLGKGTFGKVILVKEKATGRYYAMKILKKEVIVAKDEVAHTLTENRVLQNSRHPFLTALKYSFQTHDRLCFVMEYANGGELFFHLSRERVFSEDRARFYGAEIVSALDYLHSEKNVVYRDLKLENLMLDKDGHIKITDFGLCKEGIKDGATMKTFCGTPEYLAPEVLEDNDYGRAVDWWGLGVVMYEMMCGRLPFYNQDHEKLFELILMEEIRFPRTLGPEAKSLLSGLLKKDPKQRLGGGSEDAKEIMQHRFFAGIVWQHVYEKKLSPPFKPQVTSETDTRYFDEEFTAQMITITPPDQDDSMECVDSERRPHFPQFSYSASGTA
Chain of PIK3CD/PIK3R1 (p110 δ/p85 α) (O00329 whole entry): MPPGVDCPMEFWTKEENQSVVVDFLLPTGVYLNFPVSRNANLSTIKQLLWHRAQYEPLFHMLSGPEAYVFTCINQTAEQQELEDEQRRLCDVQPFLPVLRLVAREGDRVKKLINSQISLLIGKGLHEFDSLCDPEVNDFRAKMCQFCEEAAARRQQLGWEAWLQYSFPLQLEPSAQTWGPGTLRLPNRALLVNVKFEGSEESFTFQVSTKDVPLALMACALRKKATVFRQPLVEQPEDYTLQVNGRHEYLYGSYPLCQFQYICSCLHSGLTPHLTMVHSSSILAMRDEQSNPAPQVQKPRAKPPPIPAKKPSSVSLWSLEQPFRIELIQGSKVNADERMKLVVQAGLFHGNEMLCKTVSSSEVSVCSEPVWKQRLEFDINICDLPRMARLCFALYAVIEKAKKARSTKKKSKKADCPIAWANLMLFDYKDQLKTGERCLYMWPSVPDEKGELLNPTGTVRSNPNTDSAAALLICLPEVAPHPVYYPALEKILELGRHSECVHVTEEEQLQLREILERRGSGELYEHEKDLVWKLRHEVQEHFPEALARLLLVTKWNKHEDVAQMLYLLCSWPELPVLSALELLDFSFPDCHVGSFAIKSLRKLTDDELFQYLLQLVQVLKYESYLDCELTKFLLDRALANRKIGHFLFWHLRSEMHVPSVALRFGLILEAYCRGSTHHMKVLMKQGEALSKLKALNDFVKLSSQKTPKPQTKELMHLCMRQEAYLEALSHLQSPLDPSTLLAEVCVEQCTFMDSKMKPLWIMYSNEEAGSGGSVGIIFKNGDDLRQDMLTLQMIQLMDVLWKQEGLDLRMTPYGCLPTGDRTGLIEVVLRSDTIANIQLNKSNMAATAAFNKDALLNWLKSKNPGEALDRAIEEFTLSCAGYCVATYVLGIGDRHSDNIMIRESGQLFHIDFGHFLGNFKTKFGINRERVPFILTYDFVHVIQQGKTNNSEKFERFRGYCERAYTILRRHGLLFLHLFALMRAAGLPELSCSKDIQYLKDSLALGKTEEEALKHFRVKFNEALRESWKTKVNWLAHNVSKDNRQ
Chain of PIK3CD/PIK3R1 (p110 δ/p85 α) (P27986 whole entry partner): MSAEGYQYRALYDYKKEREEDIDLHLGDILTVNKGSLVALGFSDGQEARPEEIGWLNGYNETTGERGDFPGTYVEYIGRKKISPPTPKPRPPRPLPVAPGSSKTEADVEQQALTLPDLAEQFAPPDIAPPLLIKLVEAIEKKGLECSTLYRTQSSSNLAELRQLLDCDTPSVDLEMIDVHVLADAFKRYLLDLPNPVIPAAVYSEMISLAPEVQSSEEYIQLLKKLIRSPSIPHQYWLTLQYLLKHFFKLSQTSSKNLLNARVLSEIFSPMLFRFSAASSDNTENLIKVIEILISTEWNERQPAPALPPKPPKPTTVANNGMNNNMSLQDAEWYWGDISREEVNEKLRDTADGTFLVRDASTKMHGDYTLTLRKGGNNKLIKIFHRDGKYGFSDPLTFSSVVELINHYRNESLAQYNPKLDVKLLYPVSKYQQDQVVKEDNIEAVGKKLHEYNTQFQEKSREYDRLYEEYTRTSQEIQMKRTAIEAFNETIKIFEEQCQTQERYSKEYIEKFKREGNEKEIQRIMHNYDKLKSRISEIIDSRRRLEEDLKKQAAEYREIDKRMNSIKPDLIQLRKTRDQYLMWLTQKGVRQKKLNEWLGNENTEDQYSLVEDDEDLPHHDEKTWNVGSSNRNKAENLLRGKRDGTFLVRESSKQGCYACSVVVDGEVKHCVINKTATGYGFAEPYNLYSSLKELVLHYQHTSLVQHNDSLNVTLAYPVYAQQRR
Chain of PIK3CA E542 K/PIK3R1 (p110 α E542 K/p85 α) (P42336 whole entry E542K): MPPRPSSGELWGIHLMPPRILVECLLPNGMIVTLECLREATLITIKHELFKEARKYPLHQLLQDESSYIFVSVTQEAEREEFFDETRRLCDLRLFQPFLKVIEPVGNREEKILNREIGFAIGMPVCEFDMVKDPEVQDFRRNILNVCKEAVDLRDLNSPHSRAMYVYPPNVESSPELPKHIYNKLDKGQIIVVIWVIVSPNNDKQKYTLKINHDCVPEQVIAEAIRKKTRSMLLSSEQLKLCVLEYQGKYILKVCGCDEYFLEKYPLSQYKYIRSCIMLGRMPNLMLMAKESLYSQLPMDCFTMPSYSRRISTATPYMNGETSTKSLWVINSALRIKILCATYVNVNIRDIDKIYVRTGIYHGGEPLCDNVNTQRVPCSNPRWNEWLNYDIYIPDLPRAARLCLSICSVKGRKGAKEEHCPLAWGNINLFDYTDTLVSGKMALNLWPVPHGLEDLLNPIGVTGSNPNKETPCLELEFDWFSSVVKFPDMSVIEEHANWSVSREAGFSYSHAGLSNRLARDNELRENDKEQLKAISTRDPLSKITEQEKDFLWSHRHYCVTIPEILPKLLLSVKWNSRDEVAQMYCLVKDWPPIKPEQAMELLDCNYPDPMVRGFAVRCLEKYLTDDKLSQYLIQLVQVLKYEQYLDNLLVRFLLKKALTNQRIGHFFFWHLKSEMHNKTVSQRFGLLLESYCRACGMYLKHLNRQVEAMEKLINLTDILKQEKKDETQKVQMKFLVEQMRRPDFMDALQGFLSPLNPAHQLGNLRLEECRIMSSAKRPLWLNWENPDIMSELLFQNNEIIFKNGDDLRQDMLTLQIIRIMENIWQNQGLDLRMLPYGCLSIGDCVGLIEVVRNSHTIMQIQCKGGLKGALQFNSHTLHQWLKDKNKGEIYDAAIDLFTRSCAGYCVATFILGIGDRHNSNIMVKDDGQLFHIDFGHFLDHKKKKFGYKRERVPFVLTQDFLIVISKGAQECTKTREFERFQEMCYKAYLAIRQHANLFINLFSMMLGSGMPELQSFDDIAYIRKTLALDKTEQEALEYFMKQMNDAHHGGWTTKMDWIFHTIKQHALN
Chain of PIK3CA E542 K/PIK3R1 (p110 α E542 K/p85 α) (P27986 whole entry partner): as the sequence (P27986 whole entry partner) above
Chain of PKN2 (PRK2) (Q16513 whole entry): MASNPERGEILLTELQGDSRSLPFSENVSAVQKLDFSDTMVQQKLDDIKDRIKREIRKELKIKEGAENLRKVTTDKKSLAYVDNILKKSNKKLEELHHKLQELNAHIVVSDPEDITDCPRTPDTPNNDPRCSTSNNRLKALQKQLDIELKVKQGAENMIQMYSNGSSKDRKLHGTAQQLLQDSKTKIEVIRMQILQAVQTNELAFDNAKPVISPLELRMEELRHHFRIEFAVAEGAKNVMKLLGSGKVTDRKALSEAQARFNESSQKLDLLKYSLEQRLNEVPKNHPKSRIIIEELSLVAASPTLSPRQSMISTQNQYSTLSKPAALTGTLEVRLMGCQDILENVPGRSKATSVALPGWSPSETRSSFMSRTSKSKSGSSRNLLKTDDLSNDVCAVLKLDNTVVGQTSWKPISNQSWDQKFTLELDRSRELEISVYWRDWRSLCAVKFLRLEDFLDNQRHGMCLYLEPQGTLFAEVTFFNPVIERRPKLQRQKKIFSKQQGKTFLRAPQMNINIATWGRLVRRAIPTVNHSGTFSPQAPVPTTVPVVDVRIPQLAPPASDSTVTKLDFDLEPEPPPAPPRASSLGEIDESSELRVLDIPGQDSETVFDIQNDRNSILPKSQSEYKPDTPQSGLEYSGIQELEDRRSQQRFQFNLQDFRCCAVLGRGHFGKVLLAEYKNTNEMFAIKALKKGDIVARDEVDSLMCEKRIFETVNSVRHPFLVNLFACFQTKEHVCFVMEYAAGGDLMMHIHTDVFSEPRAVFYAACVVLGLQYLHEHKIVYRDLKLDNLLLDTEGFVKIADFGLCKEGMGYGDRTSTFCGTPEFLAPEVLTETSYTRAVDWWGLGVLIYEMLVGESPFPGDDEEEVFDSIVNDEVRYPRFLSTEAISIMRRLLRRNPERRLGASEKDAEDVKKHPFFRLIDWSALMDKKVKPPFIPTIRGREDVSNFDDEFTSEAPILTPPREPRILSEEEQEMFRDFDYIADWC

By inhibition is commonly meant how much of the control response was suppressed. Usually IC50 stands for the midpoint of a concentration-inhibition curve. The low end stands for higher potency, the high end for lower potency. As to `O=C(CN1CCN(CC(=O)Nc2nc3ccccc3s2)CC1)Nc1ccc([N+](=O)[O-])cc1` [OMS14, N-(benzo[d]thiazol-2-yl)-2-(4-(2-((4-nitrophenyl)amino)-2-oxoethyl)piperazin-1-yl)acetamide], the inhibition at 100 µM at PKN2 (PRK2) (setting [3]) was found to be 10%; on PKN2 (PRK2) (setting [4]) it was 11%; on PKN2 (PRK2) (setting [5]), 8%; at AKT1 (PKB α) (setting [3]), 14%; at AKT1 (PKB α) (setting [4]), 11%; at AKT1 (PKB α) (setting [5]), 17%. For the same molecule, the inhibition at 100 µM is 65% in experiment [1] (setting [3]); 66% in experiment [1] (setting [4]); 64% in experiment [1] (setting [5]); 34% in experiment [2] (setting [3]); 33% in experiment [2] (setting [4]); 36% in experiment [2] (setting [5]). Moreover, in the experiment with MCF-7 cancer cell line, the IC50 worked out at 22.1 µM.

The values above are taken from publication PMC10975593 (ACS Omega, 2024).
